In ChEMBL document CHEMBL1759916, “Bicyclo[2.2.2]octyltriazole inhibitors of 11β-hydoxysteroid dehydrogenase type 1. Pharmacological agents for the treatment of metabolic syndrome” (Bioorg Med Chem Lett, 2011):

The compounds below were run against T1, 11-beta-hydroxysteroid dehydrogenase type 2 (Homo sapiens, UniProt P80365) (assay: Inhibition of human 11beta-HSD2 expressed in CHO-K1 cells assessed as conversion of [3H]-cortisol to [3H]-cortisone by scintillation proximity assay).
T1 sequence (P80365 whole entry): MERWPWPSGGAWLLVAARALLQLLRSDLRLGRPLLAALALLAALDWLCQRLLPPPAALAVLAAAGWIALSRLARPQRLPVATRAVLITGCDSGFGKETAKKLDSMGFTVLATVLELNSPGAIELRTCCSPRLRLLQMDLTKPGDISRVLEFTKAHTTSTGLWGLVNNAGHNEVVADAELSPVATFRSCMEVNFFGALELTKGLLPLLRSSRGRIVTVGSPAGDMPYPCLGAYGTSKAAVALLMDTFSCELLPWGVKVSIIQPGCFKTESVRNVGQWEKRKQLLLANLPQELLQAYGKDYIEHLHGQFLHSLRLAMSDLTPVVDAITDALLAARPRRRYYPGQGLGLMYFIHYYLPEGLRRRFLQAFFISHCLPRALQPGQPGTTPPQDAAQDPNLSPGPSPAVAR
Type: cell-based

Row | SMILES | IC50 [nM]
1 | CC(C)S(=O)(=O)CCC12CCC(c3nnc(-c4ccccc4C(F)(F)F)n3C)(CC1)CC2 | > 4000
2 | CCCS(=O)(=O)NCC12CCC(c3nnc(-c4ccccc4C(F)(F)F)n3C)(CC1)CC2 | > 4000
3 | Cn1c(-c2ccccc2C(F)(F)F)nnc1C12CCC(COc3ccc(S(C)(=O)=O)cc3)(CC1)CC2 | > 4000
4 | CCS(=O)(=O)CCC12CCC(c3nnc(-c4ccccc4Br)n3C)(CC1)CC2 | > 4000
5 | Cn1c(-c2ccccc2C(F)(F)F)nnc1C12CCC(CCS(=O)(=O)c3ccccc3)(CC1)CC2 | > 4000

The next lines start with the values.

Row | IC50 [nM] | SMILES
6 | > 4000 | CCS(=O)(=O)CCCCC12CCC(c3nnc(-c4ccccc4C(F)(F)F)n3C)(CC1)CC2
7 | > 4000 | CCS(=O)(=O)CCC12CCC(c3nnc(-c4ccccc4Cl)n3C)(CC1)CC2
8 | 4000 | COCCCCC12CCC(c3nnc(-c4ccccc4C(F)(F)F)n3C)(CC1)CC2

These compounds were tested on Mus musculus (assay: Inhibition of 11beta-HSD1 in ICR mouse assessed as inhibition of conversion of [3H]-cortisone to [3H]-cortisol at 10 mg/kg, po administered 16 hrs before [3H]-cortisone challenge).
Type: functional
Outline: (§1)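 Mouse pharmacodynamic model. Compound given 10 mg/kg PO, then 3H-cortisone by tail vein injection 1, 4 or 16 h after dosing. […] Plasma compound levels were measured after the PD studies.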

Row | SMILES | inhibition in vivo at 10 mg/kg [%]
9 | CC(C)S(=O)(=O)CCC12CCC(c3nnc(-c4ccccc4C(F)(F)F)n3C)(CC1)CC2 | 59
10 | CCS(=O)(=O)CCCCC12CCC(c3nnc(-c4ccccc4C(F)(F)F)n3C)(CC1)CC2 | 58
11 | CCCS(=O)(=O)NCC12CCC(c3nnc(-c4ccccc4C(F)(F)F)n3C)(CC1)CC2 | 7
12 | CCS(=O)(=O)CCC12CCC(c3nnc(-c4ccccc4Cl)n3C)(CC1)CC2 | 74
13 | Cn1c(-c2ccccc2C(F)(F)F)nnc1C12CCC(COc3ccc(S(C)(=O)=O)cc3)(CC1)CC2 | 28
14 | COCCCCC12CCC(c3nnc(-c4ccccc4C(F)(F)F)n3C)(CC1)CC2 | 1
15 | CCS(=O)(=O)CCC12CCC(c3nnc(-c4ccccc4Br)n3C)(CC1)CC2 | 65
16 | Cn1c(-c2ccccc2C(F)(F)F)nnc1C12CCC(CCS(=O)(=O)c3ccccc3)(CC1)CC2 | 6

The compounds below were run against T2, 11-beta-hydroxysteroid dehydrogenase type 2 (Mus musculus, UniProt P51661) (assay: Inhibition of mouse 11beta-HSD2 expressed in CHO-K1 cells assessed as conversion of [3H]-cortisol to [3H]-cortisone by scintillation proximity assay).
T2 sequence (P51661 whole entry): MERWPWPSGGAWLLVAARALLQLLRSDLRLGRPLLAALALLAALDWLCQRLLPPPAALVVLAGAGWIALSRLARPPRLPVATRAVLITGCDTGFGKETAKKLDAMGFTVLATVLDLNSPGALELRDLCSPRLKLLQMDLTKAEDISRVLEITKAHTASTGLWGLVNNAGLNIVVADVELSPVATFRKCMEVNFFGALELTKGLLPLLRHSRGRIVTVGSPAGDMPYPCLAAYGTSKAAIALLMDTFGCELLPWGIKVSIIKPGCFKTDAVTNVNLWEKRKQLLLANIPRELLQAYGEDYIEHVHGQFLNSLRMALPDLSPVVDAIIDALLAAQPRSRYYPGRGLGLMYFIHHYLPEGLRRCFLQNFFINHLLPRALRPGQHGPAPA
Type: cell-based
Outline: (§2)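 Scintillation proximity assay (SPA). IC50 values are the average of two determinations.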

Row | SMILES | IC50 [nM]
17 | CC(C)S(=O)(=O)CCC12CCC(c3nnc(-c4ccccc4C(F)(F)F)n3C)(CC1)CC2 | > 4000
18 | CCCS(=O)(=O)NCC12CCC(c3nnc(-c4ccccc4C(F)(F)F)n3C)(CC1)CC2 | > 4000
19 | Cn1c(-c2ccccc2C(F)(F)F)nnc1C12CCC(COc3ccc(S(C)(=O)=O)cc3)(CC1)CC2 | > 4000
20 | CCS(=O)(=O)CCC12CCC(c3nnc(-c4ccccc4Br)n3C)(CC1)CC2 | > 4000
21 | Cn1c(-c2ccccc2C(F)(F)F)nnc1C12CCC(CCS(=O)(=O)c3ccccc3)(CC1)CC2 | > 4000

Next, values leading:

Row | IC50 [nM] | SMILES
22 | > 4000 | CCS(=O)(=O)CCCCC12CCC(c3nnc(-c4ccccc4C(F)(F)F)n3C)(CC1)CC2
23 | > 4000 | CCS(=O)(=O)CCC12CCC(c3nnc(-c4ccccc4Cl)n3C)(CC1)CC2
24 | > 4000 | COCCCCC12CCC(c3nnc(-c4ccccc4C(F)(F)F)n3C)(CC1)CC2

Each compound was assayed against 11-beta-hydroxysteroid dehydrogenase 1 (Mus musculus, UniProt P50172) (assay: Inhibition of mouse 11beta-HSD1 expressed in CHO-K1 cells assessed as conversion of [3H]-cortisone to [3H]-cortisol by scintillation proximity assay).
Sequence of 11-beta-hydroxysteroid dehydrogenase 1 (Mus musculus, UniProt P50172) (P50172 whole entry): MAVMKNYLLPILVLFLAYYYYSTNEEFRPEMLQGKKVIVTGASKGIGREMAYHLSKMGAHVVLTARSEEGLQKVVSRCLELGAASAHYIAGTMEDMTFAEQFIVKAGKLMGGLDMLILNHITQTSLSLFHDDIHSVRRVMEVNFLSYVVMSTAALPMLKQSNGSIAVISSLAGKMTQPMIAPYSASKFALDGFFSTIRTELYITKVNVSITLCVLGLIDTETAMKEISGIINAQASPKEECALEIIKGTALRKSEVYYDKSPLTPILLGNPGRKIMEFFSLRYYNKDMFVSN
Type: cell-based

Row | SMILES | IC50 [nM]
25 | CC(C)S(=O)(=O)CCC12CCC(c3nnc(-c4ccccc4C(F)(F)F)n3C)(CC1)CC2 | 3.6
26 | CCCS(=O)(=O)NCC12CCC(c3nnc(-c4ccccc4C(F)(F)F)n3C)(CC1)CC2 | 1
27 | Cn1c(-c2ccccc2C(F)(F)F)nnc1C12CCC(COc3ccc(S(C)(=O)=O)cc3)(CC1)CC2 | 2
28 | Cn1c(-c2ccccc2C(F)(F)F)nnc1C12CCC(CCS(=O)(=O)c3ccccc3)(CC1)CC2 | 1.6

Next, values leading:

Row | IC50 [nM] | SMILES
29 | 1.8 | CCS(=O)(=O)CCCCC12CCC(c3nnc(-c4ccccc4C(F)(F)F)n3C)(CC1)CC2
30 | 2 | COCCCCC12CCC(c3nnc(-c4ccccc4C(F)(F)F)n3C)(CC1)CC2

The compounds below were run on Mus musculus (assay: Inhibition of 11beta-HSD1 in ICR mouse assessed as inhibition of conversion of [3H]-cortisone to [3H]-cortisol at 10 mg/kg, po administered 4 hrs before [3H]-cortisone challenge).
Type: functional
Outline: as §1

Row | SMILES | inhibition in vivo at 10 mg/kg [%]
31 | CC(C)S(=O)(=O)CCC12CCC(c3nnc(-c4ccccc4C(F)(F)F)n3C)(CC1)CC2 | 88
32 | CCS(=O)(=O)CCCCC12CCC(c3nnc(-c4ccccc4C(F)(F)F)n3C)(CC1)CC2 | 90
33 | CCCS(=O)(=O)NCC12CCC(c3nnc(-c4ccccc4C(F)(F)F)n3C)(CC1)CC2 | 93
34 | CCS(=O)(=O)CCC12CCC(c3nnc(-c4ccccc4Cl)n3C)(CC1)CC2 | 87
35 | Cn1c(-c2ccccc2C(F)(F)F)nnc1C12CCC(COc3ccc(S(C)(=O)=O)cc3)(CC1)CC2 | 79
36 | COCCCCC12CCC(c3nnc(-c4ccccc4C(F)(F)F)n3C)(CC1)CC2 | 76
37 | CCS(=O)(=O)CCC12CCC(c3nnc(-c4ccccc4Br)n3C)(CC1)CC2 | 86
38 | Cn1c(-c2ccccc2C(F)(F)F)nnc1C12CCC(CCS(=O)(=O)c3ccccc3)(CC1)CC2 | 69

These compounds were tested against 11-beta-hydroxysteroid dehydrogenase 1 (Homo sapiens, UniProt P28845) (assay: Inhibition of human 11beta-HSD1 expressed in CHO-K1 cells assessed as conversion of [3H]-cortisone to [3H]-cortisol by scintillation proximity assay).
Sequence of 11-beta-hydroxysteroid dehydrogenase 1 (Homo sapiens, UniProt P28845) (P28845 whole entry): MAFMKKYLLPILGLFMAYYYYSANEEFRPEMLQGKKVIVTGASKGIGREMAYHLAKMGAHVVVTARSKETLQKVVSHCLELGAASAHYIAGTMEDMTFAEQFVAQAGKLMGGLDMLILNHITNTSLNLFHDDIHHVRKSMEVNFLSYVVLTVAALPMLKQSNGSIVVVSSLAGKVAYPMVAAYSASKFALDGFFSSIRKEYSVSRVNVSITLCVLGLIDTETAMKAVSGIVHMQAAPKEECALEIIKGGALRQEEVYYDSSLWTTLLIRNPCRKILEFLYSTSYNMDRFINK
Type: cell-based
Outline: as §2

Row | SMILES | IC50 [nM]
39 | CC(C)S(=O)(=O)CCC12CCC(c3nnc(-c4ccccc4C(F)(F)F)n3C)(CC1)CC2 | 4.1
40 | CCCS(=O)(=O)NCC12CCC(c3nnc(-c4ccccc4C(F)(F)F)n3C)(CC1)CC2 | 8.1
41 | Cn1c(-c2ccccc2C(F)(F)F)nnc1C12CCC(COc3ccc(S(C)(=O)=O)cc3)(CC1)CC2 | 1
42 | CCS(=O)(=O)CCC12CCC(c3nnc(-c4ccccc4Br)n3C)(CC1)CC2 | 10
43 | Cn1c(-c2ccccc2C(F)(F)F)nnc1C12CCC(CCS(=O)(=O)c3ccccc3)(CC1)CC2 | 4.4

Further lines, results first:

Row | IC50 [nM] | SMILES
44 | 1.6 | CCS(=O)(=O)CCCCC12CCC(c3nnc(-c4ccccc4C(F)(F)F)n3C)(CC1)CC2
45 | 7.5 | CCS(=O)(=O)CCC12CCC(c3nnc(-c4ccccc4Cl)n3C)(CC1)CC2
46 | 2 | COCCCCC12CCC(c3nnc(-c4ccccc4C(F)(F)F)n3C)(CC1)CC2
